High-throughput results deposited in PubChem by Broad Institute.
SIRT5 block: sirtuin-5 (human) deacylase inhibition. Purified SirT5, succinyl-peptide AMC, trypsin-coupled fluorescence. inhibition, % at 15 µM. 330,000 compounds, 1.1% hits. AID 652115; in the data active means inhibition above about 15%; inconclusive means no clear call, values can overlap the other calls
PglD inh: PglD (C. jejuni) enzyme inhibition; purified PglD enzyme, DTNB colorimetric CoA detection; inhibition, % at 12.5 µM; 360,000 compounds, 0.098% hits; in the data active means inhibition above about 16%, passing the limit was not always enough; inconclusive means no clear call, values can overlap the other calls
ERAP1 inh: ERAP1 (human) enzyme inhibition | 340,000 compounds, 0.15% hits | Q9NZ08 | inhibition, % at 10.7 µM | recombinant ERAP1, Leu-AMC fluorescence, 60 min;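 active means mean replicate inhibition of at least 30%, or all replicates individually reaching that 30% level; inactive means mean below 30% and not every replicate reaching it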;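 further: 0% = neutral control wells and 100% = L-leucinethiol positive control wells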
E-selectin induc: E-selectin induction on HUVECs | P16581 | HUVEC E-selectin immunofluorescence imaging; normalized: neutral wells 0, TNF-alpha wells 100 | activation, % at 7.58 µM | 260,000 compounds, 0.37% hits | AID 686992;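 active means mean E-selectin-positive cell signal at least 10% of the positive control, reached in at least 60% of replicates, without over 20% cell loss; inconclusive means no rule given, readout overlaps actives, possibly toxicity-flagged; inactive means the rest, including those meeting only one limit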
Target sequence (P16581 whole entry, looked up): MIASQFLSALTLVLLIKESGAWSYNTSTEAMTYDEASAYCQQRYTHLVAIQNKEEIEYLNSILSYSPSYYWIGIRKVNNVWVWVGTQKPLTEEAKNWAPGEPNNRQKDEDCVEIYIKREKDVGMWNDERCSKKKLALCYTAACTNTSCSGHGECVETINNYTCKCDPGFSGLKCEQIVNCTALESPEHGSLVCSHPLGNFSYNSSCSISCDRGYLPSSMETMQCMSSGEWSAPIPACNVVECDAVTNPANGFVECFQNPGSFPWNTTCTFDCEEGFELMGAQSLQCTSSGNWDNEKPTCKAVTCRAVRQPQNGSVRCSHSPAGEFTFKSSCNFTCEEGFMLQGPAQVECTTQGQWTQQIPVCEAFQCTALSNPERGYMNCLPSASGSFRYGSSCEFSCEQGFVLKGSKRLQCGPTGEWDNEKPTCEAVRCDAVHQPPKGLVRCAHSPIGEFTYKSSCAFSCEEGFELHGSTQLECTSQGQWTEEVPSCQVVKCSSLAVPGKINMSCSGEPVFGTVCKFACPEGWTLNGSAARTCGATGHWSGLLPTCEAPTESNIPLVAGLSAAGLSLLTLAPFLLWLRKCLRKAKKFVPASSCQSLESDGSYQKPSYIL
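Test system – human umbilical vein endothelial cells (HUVEC), E-selectin induction · Input – 3,000 HUVEC seeded per well · Buffer or medium – EGM-2, gelatin · Compound dosing – single-point compound dose · Detection – immunofluorescence imaging · Measure – percent E-selectin-positive cells · Controls – TNF-alpha high, DMSO low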
DENV2 CPE: DENV2-induced cell death inhibition. DENV2-infected cells, cytopathic effect rescue, plate reader. CPE inhibition, % at 9.99 µM. 350,000 compounds, 1.7% hits. AID 651640; in the data active means CPE inhibition above about 20%, passing the limit was not always enough; inconclusive means no clear call, values can overlap the other calls; tested in BHK-21 cells;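 further: 0% = median of neutral control wells and 100% = median of positive control wells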
PglD inh SP: PglD (C. jejuni) inhibition confirmation | AID 743156 | shares compounds with PglD inh | inhibition, % at 20 µM | Purified C. jejuni PglD, DTNB absorbance 412 nm | 320 tested, under 10 active;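 active means mean inhibition across replicates of at least 20% with every single replicate also at 20% or more; inconclusive means mean inhibition at least 20% but some replicate falls below 20%; inactive means mean inhibition under 20% and not all replicates reach it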;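 further: initial rate of CoA release by acetyl transfer from AcCoA to the UDP-4-amino sugar; 0% = median of neutral control wells and 100% = median of positive control wells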
Numbers without * were called inactive; ? = inconclusive; / = no result shown. In the library only some 2.5% were active in any assay of this set; here they are far more common.

SMILES	SIRT5 block	PglD inh	ERAP1 inh	E-selectin induc	DENV2 CPE	PglD inh SP
O=C(CN1CCCC1)Nc1cc(C(F)(F)F)cc(C(F)(F)F)c1	0	/	0	/	0	/
COCC(=O)NCCNc1nc2ccc(C)cc2cc1C	/	41*	/	/	/	-3
Cc1ccc(NC(=O)COC(=O)CNC(=O)C2CCCCC2)c(Br)c1	-7	/	-2	/	/	/
CCOc1ccc(-c2n[nH]c(C(=O)NN)c2C)cc1	-2	83*	7	/	10	-6
CC1CCCN(S(=O)(=O)c2ccc(Cl)s2)C1 (stereo not drawn)	-1	26*	-4	0	8	12
CC(CN1CCOCC1)OC(=O)c1ccc(Br)cc1 (stereo not drawn)	/	-2	/	/	/	/
Cc1cccc2[nH]c(CN(C)Cc3nc(CC4CC4)no3)nc12	-1	36*	-2	5	/	-3
COCCCNC(=O)c1cccc2c(-c3cccc(C(N)=O)c3)coc12	/	28*	-2	0	-9	-4
Cc1ccc(S(=O)(=O)N(C)C[C@H]2Oc3cc(-c4cccc(F)c4)ccc3S(=O)(=O)N([C@@H](C)CO)C[C@@H]2C)cc1	?	0	0	24	-8	/
CCOc1ccc(N2CC(C(=O)Oc3ccccc3)CC2=O)cc1 (stereo not drawn)	/	5	/	/	/	/
CCOC(=O)c1cc(NC(=O)NCc2ccco2)c(C)nc1C	/	-4	/	/	/	/
Cc1noc(C)c1NC(=O)Nc1ccc2c(c1)C(=O)N([C@@H](C)CO)C[C@@H](C)[C@H](CN(C)C(=O)NC1CCCCC1)OCCCC[C@H](C)O2	-4	-40	-1	0	11	/
COc1ccc2c3c([nH]c2c1)[C@@H](CO)N(C(=O)c1ccccn1)CC31CN(C(=O)C2CCC2)C1	3	/	0	0	-6	/
CCOC(=O)c1ccc(NC(=S)N2CCC(O)CC2)cc1	-1	24*	10	/	4	6
C1CCCCCC2(CCCCC1)OCC(CN1CCOCC1)O2 (stereo not drawn)	/	/	/	-1	/	/
CCCCCn1c(=O)c(Cc2ccccc2)c(O)c2ccccc21	/	22*	/	/	/	2
CCc1ccccc1NC(=O)C1CCN(C(=O)c2ccc([N+](=O)[O-])cc2)CC1	1	46*	3	/	13	2
CC1CCCN(S(=O)(=O)c2ccc(Br)s2)C1 (stereo not drawn)	-1	1	-1	0	0	/
COc1ccc(N2CCN(/C(=N\S(=O)(=O)c3ccccc3)Nc3nc(C)cc(C)n3)CC2)cc1	/	26*	/	/	/	-5
COCc1cccc(-c2csc(C(O)c3ccc(F)c(F)c3)n2)c1 (stereo not drawn)	-6	1	1	0	-4	/
CCC(Oc1cccc(C)c1)C(=O)Nc1ccccc1C(=O)N1CCOCC1 (stereo not drawn)	-1	-2	-5	0	6	/
Cc1ccccc1Cn1c(=O)n(Cc2ccco2)c(=O)c2ccccc21	/	42*	/	/	/	7
CCc1ccc(N2CCN(CCNC(=O)Nc3ccc(OC)cc3)CC2)cc1	-2	-16	-3	/	12	/
C[C@@H]1CCCCO[C@H](CN(C)C(=O)Cc2ccccc2)[C@@H](C)CN([C@H](C)CO)C(=O)c2cc(NC(=O)Nc3cccc4ccccc34)ccc2O1	3	0	4	0	14	/
CN(C)C(=O)c1ccc(-c2ccc3c(c2)[C@H]2[C@H](CCN2C(=O)C2CC2)[C@H](CO)N3C)cc1	-2	1	0	0	-5	/
SMILES	SIRT5 block	PglD inh	ERAP1 inh	E-selectin induc	DENV2 CPE	PglD inh SP
c1csc(-c2ccc3nncn3c2)c1	0	36*	-1	0	0	0
COc1ccc(C(=O)N2CCN(S(=O)(=O)c3ccc(C)cc3C)CC2)cc1S(=O)(=O)N1CCOCC1	-1	-2	1	0	-4	/
Cc1ccc(OCC(=O)N(C)CCc2ccccn2)cc1	-2	24*	-9	/	/	-1
C[C@H]1CN([C@@H](C)CO)C(=O)c2cc(C#Cc3cccc(F)c3)cnc2O[C@H]1CN(C)C(=O)C1CCC1	2	3	1	0	-8	/
C[C@@H](O)C#Cc1ccc2c(c1)O[C@@H](CN(C)C(=O)CN(C)C)[C@@H](C)CN([C@@H](C)CO)S2(=O)=O	-3	0	1	0	-13	/
O=C(CN1CCCCC1)Nc1ccc(NC(=O)c2ccccc2Cl)cc1Cl	3	20*	0	-2	-18	-2
COC(C(=O)Nc1ccc(Br)cc1F)c1ccccc1 (stereo not drawn)	-6	/	-2	-1	2	/
CCn1c(=O)cc(SCC(=O)N2CCN(c3ccccc3OC)CC2)c2ccccc21	/	33*	/	/	/	?
O=C1C2C3C=CC(C3)C2C(=O)N1Cc1ccccc1 (stereo not drawn)	/	22*	/	/	/	-14
CC(C)(C)c1ccc(-c2nnc3sc(-c4ccncc4)nn23)cc1	/	24*	/	/	/	2
Cn1c2ccccc2c2nnc(SCC(N)=O)nc21	-1	47*	0	0	1	1
O=C(CNC(=O)c1ccco1)Nc1ccc(N2CCCCCC2)cc1	-1	24*	-2	0	-9	-4
CC(=O)Nc1ccc(SCC(=O)Nc2ccccc2-c2ccccc2)cc1	-8	20*	3	/	-2	-2
C[C@@H]1CN([C@@H](C)CO)C(=O)c2cc(NS(=O)(=O)c3cn(C)cn3)ccc2O[C@@H]1CN(C)Cc1ccc(Oc2ccccc2)cc1	-4	2	0	0	1	/
C[C@H](O)C#Cc1ccc([C@H]2[C@@H](CO)N3CCCCN(C(=O)c4ccncc4)C[C@H]23)cc1	-1	6	4	0	-10	/
Cc1ccccc1-c1nc(-c2ccc(NC(=O)c3ccc(Br)o3)cc2)no1	/	31*	/	/	/	2
Cc1nc2ccc(C(=O)Nc3ccc4c(c3)OCC(=O)N4)cn2c1N(C)C(=O)CCc1ccccc1	/	-4	0	-1	-4	/
COc1cc(C(=O)Nc2nnc(C(F)(F)F)s2)c([N+](=O)[O-])cc1OC	5	43*	3	/	-4	2
COc1ccc(OC)c(C(=O)CN2CCN(S(=O)(=O)c3ccc(Br)cc3)CC2)c1	/	21*	/	/	/	3
COc1ccccc1/C=C/C(=O)c1ccccc1	-5	/	0	0	-5	/
CO[C@@H]1CN(C)C(=O)c2ccc(NC(=O)c3ccccc3)cc2OC[C@H](C)N(C(=O)CN(C)C)C[C@H]1C	3	1	0	0	6	/
COc1ccc(/C(O)=C2/C(=O)C(=O)N(CCCN3CCOCC3)C2c2ccc(Cl)cc2)cc1 (stereo not drawn)	/	24*	0	0	-6	-1
CCOC(=O)c1c2n(c3ccc(O)cc13)CCCCC2	/	25*	/	/	/	4
COc1ccc(-c2cnnc(N/N=C/c3ccc(O)c(OC)c3)n2)cc1	/	26*	/	/	/	6
COc1ccc(N(CC(=O)Nc2cccc(C(C)=O)c2)S(=O)(=O)c2ccc(NC(C)=O)cc2)cc1	-2	77*	2	2	-6	2
CCC(C)[C@H](NC(=O)NC1CC1)C(=O)O (stereo partly drawn)	-1	27*	0	/	/	-4
